# In the library only some 4.9% were active in any assay of this set; here they are far more common.
# NF-kB neuron act: activators of NF-kB expression in neurons, primary screen, cell-based, HTS; human neuronal cells, NF-kB reporter expression; active compounds read high; fold change at 12.5 µM; 190,000 tested, 1.6% active; in the data active means fold change above about 3.3
# STAT1 inh: STAT1 signaling inhibitors, primary screen, cell-based, HTS, luciferase reporter | 200,000 tested, 0.35% active | NIH 3T3 STAT1-luciferase reporter, IFN-gamma, luminescence | AID 920, 2007 | inhibition, % at 5.5 µM;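 active means inhibition above a set limit, the mean inhibition across all tested compounds plus 3 SD, cut at about 34% in these data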;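 further: 0% = IFN-gamma with DMSO and 100% = IFN-gamma with 300 µM nifuroxazide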
# STAT3 inh: IL-6 driven STAT3 reporter inhibitors, primary screen, U3A cells, luciferase, luminescence, MLSCN library; AID 862, 2007; 190,000 tested, 0.89% active; IL-6 STAT3-luciferase reporter; host cell line lacks STAT1; inhibition, % at 5.5 µM;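 active means inhibition above the mean inhibition across all screened compounds plus 3 SD, cut at about 44% in these data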;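 further: 0% = DMSO only wells and 100% = 100 µM nifuroxazide control wells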
# APP 5'UTR act: activators of APP 5'UTR luciferase reporter, primary screen, SH-SY5Y cells; SH-SY5Y APP 5'UTR luciferase reporter, luminescence; zero percent = DMSO vehicle wells; activation, % at 2 µM; 190,000 tested, 1% active;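 active means activation above a set limit, based on mean plus 3 SD of controls, cut at about 140% in these data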
# STAT3 act: IL-6 driven STAT3 reporter potentiators, primary screen, U3A cells, luciferase, luminescence, MLSCN library; IL-6 STAT3-luciferase reporter; 100% = signal with IL-6 EC80 alone; activation (% of control), % at 5.6 µM; 190,000 tested, 0.91% active; AID 871, 2007;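 active means activation above the screen-wide mean of compound activation plus 3 SD, cut at about 130% in these data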;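 further: 0% = background luminescence of wells with medium and substrate only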
#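 Test system: Human STAT1-deficient U3A cells with stable STAT3-luciferase reporter | Also added: Interleukin-6, 33 ng/mL | Timing: Compound pre-incubation 1 h before IL-6, then 6 h stimulation at 37 °C | Technique: Luciferase reporter luminescence | Read-out: Percent of IL-6-only median luminescence | Benchmarks: IL-6-only wells as 100% reference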
# STAT1 act: STAT1 signaling activators, primary screen, cell-based, HTS, luciferase reporter | NIH 3T3 STAT1-luciferase reporter, IFN-gamma, luminescence; 100% = IFN-gamma alone, no compound | activation (% of control), % at 5.5 µM | 200,000 tested, 2.6% active;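 active means activation above the screen-wide mean activation plus 3 SD, cut at about 130% in these data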;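 further: raw ratio to IFN-gamma control signal so 100% means no change and 0% no light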
# Numbers without * were called inactive; nt = no result shown.
SMILES,NF-kB neuron act,STAT1 inh,STAT3 inh,APP 5'UTR act,STAT3 act,STAT1 act
CC(C)C(=O)Nc1nc2ccc(S(C)(=O)=O)cc2s1,1.7,-5,2,-6,100,103
Cc1cccc(C(=O)N/N=C/c2ccccn2)c1,1.7,-41,-9,22,106,136*
CCCC1=C([O-])C2N=CC=CC2=[N+](c2ccccn2)C1=O (configuration not stated),1.1,-4,-6,-3,108,104
CC(=O)c1nc2ccccc2n1CCc1ccccc1,0.97,6,15,-5,90,92
Cc1c(-c2ccn[nH]2)cc(NC(=O)c2ccc(Cl)cc2)c(=O)n1N,1.1,-1,12,7,91,102
COc1ccc(NC(=O)c2ccc3c(c2)OCO3)cc1[N+](=O)[O-],1.2,-41,6,37,97,139*
CCSc1nnc(Nc2ccc(C)cc2)s1,3.4*,-47,2,70,103,143*
CC(=O)Nc1ccc(S(=O)(=O)Nc2nc3ccccc3nc2N2CCCCCC2)cc1,1.1,1,-3,0,105,99
Cc1ccccc1N=Nc1c(C)[nH]n(C(N)=S)c1=O,1.2,-8,10,-8,92,107
CCOC(=O)c1ccc(Nc2ncccc2[N+](=O)[O-])cc1,7.8*,-39,-1,151*,106,135*
COC(=O)c1ccc(CC(=O)c2ccc(O)cc2O)o1,0.81,21,8,3,95,80
C/C(=N\N(c1ccccc1)c1ccccc1)c1ccco1,1.3,-3,-10,30,110,103
CN(C)c1oc(/C=C/c2ccccc2)nc1C#N,2.1,-41,-9,62,103,138*
CC(=NC1CC1)c1c(-c2ccccc2)[nH]n(-c2nc3ccccc3s2)c1=O,0.89,-16,-8,6,104,114
Cc1nn(Cc2ccccc2)c(Cl)c1/C=C/C(=O)OCC(=O)N1CCCC1=O,7*,0,-3,22,105,98
CN1C(=O)CSc2ccc(NC(=O)N3CCN(c4ccccn4)CC3)cc21,0.74,15,14,6,85,87
CC(C)N=c1scc(-c2ccco2)n1/N=C/c1ccc(O)c(O)c1,9.6*,-10,-27,2,125,108
O=C(Nc1cccc2ccccc12)c1ccc([N+](=O)[O-])s1,3.8*,9,31,-25,76,91
COc1cccc(Nc2nc(N)nc(-c3oc4ccccc4c3C)n2)c1,1.3,-38,-24,-76,123,134*
COc1ccc(N(CC(=O)NCCSc2ccccn2)S(C)(=O)=O)cc1,1.1,4,-4,6,104,96
CCOc1ccc(-n2c(C)nc3c(cnn3-c3ccc(Cl)cc3)c2=O)cc1,1.1,1,14,9,90,99
Cc1ccnc(N=Cc2nc(-c3ccccc3Br)oc2O)c1,2,-47,13,20,91,142*
COc1cc(C2Nc3ccccc3C(=O)N2c2ccccc2)ccc1O (configuration not stated),2.1,-17,-38,20,133*,114
CC(NC(=O)c1cccs1)c1n[nH]c(=S)n1C (configuration not stated),1.1,4,1,-4,103,96
O=C(O)/C(=C\c1ccc(Cl)cc1)c1ccc(F)cc1,1.3,-5,7,17,96,104
SMILES,NF-kB neuron act,STAT1 inh,STAT3 inh,APP 5'UTR act,STAT3 act,STAT1 act
CN1CCN(CCC(=O)Nc2ccc(Br)cc2)CC1,0.97,6,2,2,103,93
Cc1ccc(S(=O)(=O)Nc2cccc3ncccc23)s1,0.16,-95,-15,-56,115,187*
C(=N\Nc1nc(-c2ccccc2)cs1)/c1ccncc1,2.9,-56,6,92,97,149*
Cc1nn(C)c(C)c1CNC(=O)Nc1cccc(Cl)c1,4.6*,-28,-6,32,107,124
CN(c1ccccc1)S(=O)(=O)c1ccc(NC(=O)c2ccco2)cc1,0.94,-37,14,10,97,132*
O=C(/C=C/Sc1ccccc1)c1ccccc1,5.2*,-13,7,18,92,112
CSc1nsc(SCC(=O)Nc2ccc3c(c2)OCCO3)n1,4*,-15,5,141*,97,114
CN(C)c1ccc(C=Nc2ccc(N(C)C)cc2)cc1,0.93,-50,-11,175*,112,144*
Cc1csc(SCc2nnc(-c3ccc(Cl)cc3)o2)n1,3.7*,-17,-11,95,106,116
CN(C)c1nc(OCCOC(=O)COc2ccc(Cl)cc2Cl)nc(N(C)C)n1,0.99,-9,-4,-6,107,110
COC(=O)C(C)N1C(=O)S/C(=C/c2cc(C)n(C(C)C)c2C)C1=O (configuration not stated),2.3,-41,11,112,91,138*
O=C(NCCN1CCOCC1)c1cc(-c2ccc(Br)cc2)on1,0.93,1,7,2,94,99
O=C(/C=C/c1cnc2ccccc2n1)NC12CC3CC(CC(C3)C1)C2,1,-55,3,190*,97,150*
CC(=O)c1ccc(NC(=O)C2C3C=CC(C3=C(c3ccccc3)c3ccccc3)C2C(=O)O)cc1 (configuration not stated),1.1,3,14,29,90,96
O=C(c1cc(-c2ccccc2)n[nH]1)N1CCc2c([nH]c3ccccc23)C1c1ccccn1 (configuration not stated),0.81,-14,10,-10,94,111
CC(C)C1Oc2cc3oc(=O)ccc3cc2C1=O (configuration not stated),1.3,-14,10,7,97,111
O=C(O)CCCNC(=O)c1cccc(C(=O)NCCCC(=O)O)n1,1,-3,-6,-16,103,105
O=C(Nc1ccc(Cl)c(Cl)c1)c1ccncc1,1.5,-27,14,14,89,122
CCCNC(=O)C1CCN(c2cc(-c3ccccc3)nc3ncnn23)CC1,0.96,9,5,-9,101,91
O=C1C2C3C=CC(C3)C2C(=O)N1c1ccc(-c2nc3ccccc3o2)cc1 (configuration not stated),1.3,-47,2,32,102,143*
CN(Cc1cnccn1)Cc1cn(Cc2ccccc2)nc1-c1ccc2c(c1)OCO2,0.98,-4,-5,-10,110,101
Cc1ccc(-c2nnc(CSc3nnc(C)s3)o2)cc1,1.6,-10,-9,12,108,109
CC(C)(O)c1cc(=O)sc2nc3ccccc3n12,3.6*,-41,-8,78,109,134*
O=c1n(-c2ccccc2)c(=O)n2n1CC(O)C2,0.97,4,18,-8,91,94

# Screening data from PubChem.
